For data set [1], the system named is HCT-116. The data set can be described thus: Antiproliferative activity against human HCT-116 cells assessed as cell growth at 1 uM measured after 3 days by [3H]-thymidine incorporation assay relative to control. The format is functional. The settings on record: HCT-116, 72 h, time 3 day, read-out: Activity. The essentials: (§1)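 HCT116 and MDA-MB-231 cells from ATCC, seeded at 3000 cells/well, exposed to inhibitor for three days; 0.04 µCi 3H-thymidine added per well 5 h before harvest onto glass fibre filters, incorporation counted by scintillation and expressed relative to untreated controls. Triplicate wells, at least two independent experiments. Single-point screen at 1 µM; IC50 determined from varying concentrations.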
Background: Dividing cells build labelled thymidine or BrdU into new DNA.

Data set [2] has as its system MDA-MB-231. Nature of the data set: Antiproliferative activity against human MDA-MB-231 cells assessed as cell growth at 1 uM measured after 3 days by [3H]-thymidine incorporation assay relative to control. The format is functional. As to conditions: MDA-MB-231, 72 h, time 3 day, read-out: Activity. In short, it runs like this: as §1
Data set [3] is described as follows: Thermodynamic solubility of compound in water measured after 15 mins RP-HPLC analysis. The class given is physicochemical. As to conditions: read-out: Therm_solubility.

≈ marks a conversion by molar mass, not a printed value.

Take `COc1cccc(NC(=O)c2sc3nc4c(cc3c2N)CN(Cc2ccccc2)CC4)c1`: the growth at 1 µM is 85.2% in data set [1] and 90.7% in data set [2]. For the same molecule, the solubility thermodynamic at 0.25 h in data set [3] worked out at 0.3 µg/mL (≈ 0.675 µM).
For `Nc1c(C(=O)Nc2cccc3c2OCCO3)sc2nc3c(cc12)C(=O)CCC3`, in that order: 18.6%, 17.8% and 0.12 µg/mL (≈ 0.303 µM).
For `Nc1c(C(=O)Nc2ccccc2Cl)sc2nc3c(cc12)CN(Cc1ccccc1)CC3`, the growth at 1 µM in data set [1] is 99.4%; in data set [2], 99.8%. Further, the solubility thermodynamic at 0.25 h in data set [3] was determined as 1.06 µg/mL (≈ 2.36 µM).
For `COc1ccc(NC(=O)c2sc3nc4c(cc3c2N)CN(C)CC4)cc1`, in that order: 98.9%, 90.3% and 2.17 µg/mL (≈ 5.89 µM).
For `Nc1c(C(=O)Nc2ccnc3ccccc23)sc2nc3c(cc12)C(=O)CCC3`, in that order: 101%, 107% and 0.64 µg/mL (≈ 1.65 µM).
As to `Cc1c(F)cccc1NC(=O)c1sc2nc3c(cc2c1N)CN(Cc1ccccc1)CC3`, the values for the growth at 1 µM in data set [1] and in data set [2] were 98.1% and 97.3%, respectively. Moreover, the solubility thermodynamic at 0.25 h in data set [3] was 0.84 µg/mL (≈ 1.88 µM).
For `Nc1c(C(=O)Nc2cccc3cnccc23)sc2nc3c(cc12)CN(Cc1ccccc1)CC3`, in that order: 110%, 108% and 1.12 µg/mL (≈ 2.41 µM).
On to `CC(=O)c1cc2c(N)c(C(=O)Nc3ccccc3Cl)sc2nc1C`, for which the figures for the growth at 1 µM in data set [1] and in data set [2] were 87.3% and 99.6%, respectively. Further, in data set [3], the solubility thermodynamic at 0.25 h is 0.13 µg/mL (≈ 0.361 µM).
For `Cc1nc2sc(C(=O)Nc3ccnc4ccccc34)c(N)c2cc1C(C)O` (stereo not drawn), the growth at 1 µM in data set [1] amounted to 93.6%; in data set [2] it was 107%. Also, the solubility thermodynamic at 0.25 h in data set [3] stood at 18.5 µg/mL (≈ 49 µM).
For `Nc1c(C(=O)Nc2ccccc2)sc2nc3c(cc12)COCC3`, in that order: 91.5%, 98.9% and 1.03 µg/mL (≈ 3.17 µM).
For `Nc1c(C(=O)Nc2cccc3c2OCCO3)sc2nc3c(cc12)CN(Cc1ccccc1)CC3`, in that order: 88.2%, 89.3% and 2.1 µg/mL (≈ 4.44 µM).
For `Nc1c(C(=O)Nc2cccc3ccncc23)sc2nc3c(cc12)CN(Cc1ccccc1)CC3`, in that order: 103%, 108% and 2.79 µg/mL (≈ 5.99 µM).
For the molecule `Nc1c(C(=O)Nc2cccc3ccccc23)sc2nc3c(cc12)COCC3`, the values for the growth at 1 µM in data set [1] and in data set [2] were 100% and 78.3%, respectively. For the same molecule, in data set [3], the solubility thermodynamic at 0.25 h stood at 4 µg/mL (≈ 10.7 µM).
Take `COc1ccc(NC(=O)c2sc3nc(C)c(C(C)=O)cc3c2N)cc1`: the growth at 1 µM in data set [1] was 82.9%; in data set [2], 84.6%. Further, in data set [3], the solubility thermodynamic at 0.25 h came to 0.13 µg/mL (≈ 0.366 µM).
For `CC(=O)c1cc2c(N)c(C(=O)Nc3cccc(C(F)(F)F)c3C)sc2nc1C`, in that order: 106%, 67.7% and 1.17 µg/mL (≈ 2.87 µM).
For `Nc1c(C(=O)Nc2ccccc2)sc2nc3c(cc12)CNCC3`, in that order: 100%, 89.7% and 40.5 µg/mL (≈ 125 µM).
For `Nc1c(C(=O)Nc2ccccn2)sc2nc3c(cc12)C(=O)CCC3`, in that order: 10.2%, 27% and 0.64 µg/mL (≈ 1.89 µM).
For `Cc1nc2sc(C(=O)Nc3ccccc3)c(N)c2cc1C(C)O` (stereo not drawn), the growth at 1 µM in data set [1] worked out at 95.3%; in data set [2], 107%. Moreover, in data set [3], the solubility thermodynamic at 0.25 h is 3.51 µg/mL (≈ 10.7 µM).
For `Nc1c(C(=O)Nc2cccc3ncccc23)sc2nc3c(cc12)C(=O)CCC3`, in that order: 96.3%, 96.9% and 0.41 µg/mL (≈ 1.06 µM).
For `CC(=O)c1cc2c(N)c(C(=O)Nc3ccccn3)sc2nc1C`, in that order: 91.7%, 92.9% and 0.45 µg/mL (≈ 1.38 µM).
For `Cc1ccccc1NC(=O)c1sc2nc3c(cc2c1N)CN(C)CC3`, in that order: 101%, 95.3% and 5.61 µg/mL (≈ 15.9 µM).
Turning to `Nc1c(C(=O)Nc2cccc3ncccc23)sc2nc3c(cc12)CN(Cc1ccccc1)CC3`, the growth at 1 µM in data set [1] came to 104%; in data set [2], 91.3%. The solubility thermodynamic at 0.25 h in data set [3] was determined as 0.62 µg/mL (≈ 1.33 µM).
For `Cc1ccccc1NC(=O)c1sc2nc(C)c(C(C)O)cc2c1N` (stereo not drawn), in that order: 99.9%, 97.9% and 29.5 µg/mL (≈ 86.5 µM).
For `COc1ccc(NC(=O)c2sc3nc4c(cc3c2N)CN(Cc2ccccc2)CC4)cc1`, in that order: 87.4%, 94.1% and 0.197 µg/mL (≈ 0.443 µM).
For `Cc1ccccc1NC(=O)c1sc2nc3c(cc2c1N)COCC3`, in that order: 101%, 103% and 7.52 µg/mL (≈ 22.2 µM).
For `Nc1c(C(=O)Nc2cccc3cccnc23)sc2nc3c(cc12)C(=O)CCC3`, the figures for the growth at 1 µM in data set [1] and in data set [2] were 101% and 99.2%, respectively. The solubility thermodynamic at 0.25 h in data set [3] is 0.44 µg/mL (≈ 1.13 µM).
Turning to `Cc1nc2sc(C(=O)Nc3cccc4c3OCCO4)c(N)c2cc1C(C)O` (stereo not drawn), the figures for the growth at 1 µM in data set [1] and in data set [2] were 58.4% and 62.3%, respectively. In data set [3], the solubility thermodynamic at 0.25 h amounted to 3.06 µg/mL (≈ 7.94 µM).
For `COc1ccc(NC(=O)c2sc3nc(C)c(C(C)O)cc3c2N)cc1` (stereo not drawn), the growth at 1 µM worked out at 97.5% in data set [1] and 114% in data set [2]. Also, in data set [3], the solubility thermodynamic at 0.25 h turned out to be 1.79 µg/mL (≈ 5.01 µM).
With `Nc1c(C(=O)Nc2ccnc3ccccc23)sc2nc3c(cc12)CN(Cc1ccccc1)CC3`, the growth at 1 µM was 82.8% in data set [1] and 104% in data set [2]. Moreover, the solubility thermodynamic at 0.25 h in data set [3] turned out to be 3.83 µg/mL (≈ 8.23 µM).
For `Cc1nc2sc(C(=O)Nc3cccc4cnccc34)c(N)c2cc1C(C)O` (stereo not drawn), in that order: 110%, 102% and 7.55 µg/mL (≈ 19.9 µM).
On to `Nc1c(C(=O)Nc2ccc3c(c2)OCCO3)sc2nc3c(cc12)CN(Cc1ccccc1)CC3`, for which the growth at 1 µM in data set [1] worked out at 83.2%; in data set [2], 94.9%. In addition, in data set [3], the solubility thermodynamic at 0.25 h was 0.7 µg/mL (≈ 1.48 µM).
For `Nc1c(C(=O)Nc2cncc3ccccc23)sc2nc3c(cc12)C(=O)CCC3`, in that order: 97.8%, 111% and 0.71 µg/mL (≈ 1.83 µM).
For `Cc1nc2sc(C(=O)Nc3ccccn3)c(N)c2cc1C(C)O` (stereo not drawn), in that order: 96.5%, 93.8% and 5.43 µg/mL (≈ 16.5 µM).
For `CC(=O)c1cc2c(N)c(C(=O)Nc3ccccc3C)sc2nc1C`, in that order: 110%, 97.1% and 1.49 µg/mL (≈ 4.39 µM).
For the molecule `CN1CCc2nc3sc(C(=O)Nc4ccccc4)c(N)c3cc2C1`, the growth at 1 µM in data set [1] came to 100%; in data set [2] it was 91.2%.
As for `Nc1c(C(=O)Nc2cccc3cccnc23)sc2nc3c(cc12)CN(Cc1ccccc1)CC3`, the growth at 1 µM in data set [1] was determined as 98.2%; in data set [2], 104%. Besides, the solubility thermodynamic at 0.25 h in data set [3] amounted to 1.17 µg/mL (≈ 2.51 µM).
For `Nc1c(C(=O)Nc2cccc(Cl)c2)sc2nc3c(cc12)CN(Cc1ccccc1)CC3`, in that order: 89.9%, 80.5% and 0.213 µg/mL (≈ 0.474 µM).
For `Nc1c(C(=O)Nc2ccncc2)sc2nc3c(cc12)C(=O)CCC3`, in that order: 110%, 108% and 1.54 µg/mL (≈ 4.55 µM).
For `CC(=O)c1cc2c(N)c(C(=O)Nc3cccc4ncccc34)sc2nc1C`, in that order: 93%, 98.7% and 1.3 µg/mL (≈ 3.45 µM).
In the case of `COc1cccc(NC(=O)c2sc3nc(C)c(C(C)=O)cc3c2N)c1`, the growth at 1 µM was 96.5% in data set [1] and 96% in data set [2]. The solubility thermodynamic at 0.25 h in data set [3] amounted to 1.1 µg/mL (≈ 3.09 µM).
For `CC(=O)c1cc2c(N)c(C(=O)Nc3cccc4cccnc34)sc2nc1C`, in that order: 97%, 86.7% and 3 µg/mL (≈ 7.97 µM).
For `COc1cccc(NC(=O)c2sc3nc(C)c(C(C)=O)cc3c2N)c1C`, the growth at 1 µM in data set [1] was 96.8%; in data set [2], 99.7%. The solubility thermodynamic at 0.25 h in data set [3] came to 1.52 µg/mL (≈ 4.11 µM).
For `Cc1nc2sc(C(=O)Nc3ccncc3)c(N)c2cc1C(C)O` (stereo not drawn), in that order: 111%, 113% and 2.85 µg/mL (≈ 8.68 µM).
In the case of `CC(=O)c1cc2c(N)c(C(=O)Nc3cccc4cnccc34)sc2nc1C`, the figures for the growth at 1 µM in data set [1] and in data set [2] were 111% and 99.8%, respectively.
With `Nc1c(C(=O)Nc2cccc3ccncc23)sc2nc3c(cc12)C(=O)CCC3`, the growth at 1 µM in data set [1] came to 98.1%; in data set [2], 115%. In addition, the solubility thermodynamic at 0.25 h in data set [3] came to 1.94 µg/mL (≈ 4.99 µM).
Take `CN1CCc2nc3sc(C(=O)Nc4cccc5ccccc45)c(N)c3cc2C1`: the growth at 1 µM is 93.5% in data set [1] and 89% in data set [2]. In addition, in data set [3], the solubility thermodynamic at 0.25 h was 2.17 µg/mL (≈ 5.59 µM).
For `Cc1nc2sc(C(=O)Nc3cccc4ccncc34)c(N)c2cc1C(C)O` (stereo not drawn), in that order: 83.1%, 94.6% and 10.1 µg/mL (≈ 26.6 µM).
In the case of `Cc1nc2sc(C(=O)Nc3cncc4ccccc34)c(N)c2cc1C(C)O` (stereo not drawn), the growth at 1 µM in data set [1] came to 109%; in data set [2], 106%.
For `Cc1nc2sc(C(=O)Nc3cccc4cccnc34)c(N)c2cc1C(C)O` (stereo not drawn), in that order: 110% and 102%.
